pIC50, pKi: −log10 of the molar value.
Key:
HT-1080 [1] = test: Selectivity ratio of IC50 for HT1080 cells transfected with pCMV6-AC empty plasmid to IC50 for human HT1080 cells transfected with CYP1A1; assay type: functional
How it was run: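 Ratio is IC50 (HT-1080 empty vector) over IC50 (HT-1080 CYP1A1). Both lines stably transfected (pCMV6-AC plasmids) and kept under G418 selection, seeded at 3.0 x 10^3 cells. IC50s from SRB antiproliferative assay.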

MDA-MB-468 = test: Antiproliferative activity against ER/PR/HER2 deficient human MDA-MB-468 cells after 72 hrs by SRB assay; assay type: functional, cell-based; settings: MDA-MB-468, 72 h
How it was run: (§1)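 SRB antiproliferative assay (modified NCI protocol). Cells seeded per well (SK-BR-3, MDA-MB-231, T47D, HT-1080, HT-1080 CYP1A1 and empty-vector: 3.0 x 10^3; MDA-MB-468: 5.0 x 10^3; MCF7: 7.5 x 10^3), preincubated 24 h. DMSO-solubilized drug added at 0.75 to 1.0 x 10^5 nM, then 72 h. Fixed with cold 10% TCA, stained with 0.1% sulforhodamine B, absorbance read at 530-565 nm. At least two experiments, triplicate cultures.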

HT-1080 [2] = test: Antiproliferative activity against human HT1080 cells transfected with pCMV6-AC empty plasmid after 72 hrs by SRB assay; assay type: functional, cell-based; settings: HT-1080, 72 h; how it was run: as §1
SK-BR-3 = test: Antiproliferative activity against ER/PR deficient and HER2 expressing human SKBR3 cells after 72 hrs by SRB assay; assay type: functional, cell-based; settings: SK-BR-3, 72 h; how it was run: as §1
T47D = test: Antiproliferative activity against ER/PR/HER2 expressing human T47D cells after 72 hrs by SRB assay; assay type: functional, cell-based; how it was run: as §1
[3] = Selectivity ratio of IC50 for ER/PR/HER2 deficient human MDA-MB-231 cells to IC50 for ER/PR/HER2 expressing human T47D cells; assay type: functional
How it was run: (§2)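 Ratio is IC50 in reference line over IC50 in sensitive line. […] Cells in DMEM with 5% calf serum at 37 °C. At least two experiments, triplicate cultures; assay accepted when relative SD < 10%.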

MDA-MB-231 = test: Antiproliferative activity against ER/PR/HER2 deficient human MDA-MB-231 cells after 72 hrs by SRB assay; assay type: functional, cell-based; settings: MDA-MB-231, 72 h; how it was run: as §1
[4] = Selectivity ratio of IC50 for ER/PR/HER2 deficient human MDA-MB-231 cells to IC50 for ER/PR deficient and HER2 expressing human SKBR3 cells; assay type: functional; how it was run: as §2
[5] = Selectivity ratio of IC50 for ER/PR/HER2 deficient human MDA-MB-231 cells to IC50 for human MCF7 cells; assay type: functional; how it was run: as §2
HT-1080 [6] = test: Antiproliferative activity against human HT1080 cells transfected with CYP1A1 after 72 hrs by SRB assay; assay type: functional, cell-based; settings: HT-1080, 72 h; how it was run: as §1
MCF7 [7] = test: Antiproliferative activity against human MCF7 cells after 72 hrs by SRB assay; assay type: functional, cell-based; settings: MCF7, 72 h; how it was run: as §1
HT-1080 [8] = test: Antiproliferative activity against human wild type HT1080 cells after 72 hrs by SRB assay; assay type: functional, cell-based; settings: HT-1080, 72 h; how it was run: as §1
Cytochrome P450 1A1 [9] = target: T1, Cytochrome P450 1A1 (Homo sapiens, UniProt P04798); test: Inhibition of human supersomes CYP1A1-mediated 7-ethoxyresorufin conversion to fluorescent resorufin preincubated with 7-ethoxyresorufin for 5 mins followed by addition of NADPH regenerating system measured for 15 mins by EROD assay; assay type: ADME; settings: for pKi: read-out: Ki
T1 sequence (P04798 whole entry): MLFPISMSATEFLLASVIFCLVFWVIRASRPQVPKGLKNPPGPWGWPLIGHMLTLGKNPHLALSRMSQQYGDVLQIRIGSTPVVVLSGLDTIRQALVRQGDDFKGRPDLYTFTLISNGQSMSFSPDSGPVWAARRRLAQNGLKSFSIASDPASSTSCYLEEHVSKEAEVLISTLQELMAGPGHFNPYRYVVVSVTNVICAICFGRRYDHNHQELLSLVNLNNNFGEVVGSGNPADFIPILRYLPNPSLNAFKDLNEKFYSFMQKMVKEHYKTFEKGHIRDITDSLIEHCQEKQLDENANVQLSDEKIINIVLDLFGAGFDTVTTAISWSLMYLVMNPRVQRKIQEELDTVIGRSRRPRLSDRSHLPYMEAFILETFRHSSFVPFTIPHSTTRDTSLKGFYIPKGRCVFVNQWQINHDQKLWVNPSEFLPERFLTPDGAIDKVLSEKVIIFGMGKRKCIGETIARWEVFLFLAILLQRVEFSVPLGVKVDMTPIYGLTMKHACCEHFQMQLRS
How it was run: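 EROD assay with human CYP1A1 supersomes containing reductase, in potassium phosphate buffer. Drug final 32–31 600 nM and 7-ethoxyresorufin 94–3 000 nM, with 0.35% DMSO, preincubated 5 min at 37 °C. Reaction started with NADPH-regenerating system and 0.15 pmol CYP1A1 in 150 µL. Initial velocity taken from 1–5 min; Vmax and Km from Lineweaver-Burk plot.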

[10] = Selectivity ratio of IC50 for ER/PR/HER2 deficient human MDA-MB-231 cells to IC50 for ER/PR/HER2 deficient human MDA-MB-468 cells; assay type: functional; how it was run: as §2
[11] = Selectivity ratio of IC50 for human HT-29 cells to IC50 for human MCF7 cells; assay type: functional; how it was run: as §2
M21 = test: Antiproliferative activity against human M21 cells after 48 hrs by SRB assay; assay type: functional, cell-based; settings: M21, 48 h
How it was run: (§3)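 SRB assay run as in the NCI screen with slight modifications. Seeding: HT-29 5.0 x 10^3, M21 3.5 x 10^3, MCF7 7.5 x 10^3 cells; cells preincubated 24 h. Drug in DMSO added at 0.75 to 1.0 x 10^5 nM for 48 h. TCA fixation, sulforhodamine B staining, absorbance 530-565 nm. At least two experiments in triplicate; runs accepted only when relative SD < 10%.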

MCF7 [12] = test: Antiproliferative activity against human MCF7 cells after 48 hrs by SRB assay; assay type: functional, cell-based; settings: MCF7, 48 h; how it was run: as §3
HT-29 = test: Antiproliferative activity against human HT-29 cells after 48 hrs by SRB assay; assay type: functional, cell-based; settings: HT-29, 48 h; how it was run: as §3
Cytochrome P450 1A1 [13] = target: T1, Cytochrome P450 1A1; test: Prodrug activation assessed as human supersomes CYP1A1-mediated 3,4,5-trimethoxyphenyl 4-(2-oxoimidazolidin-1-yl)benzenesulfonate formation after 4 hrs by HPLC-MS analysis; assay type: ADME; settings: recombinant enzyme
Cytochrome P450 1A1 [14] = target: T1, Cytochrome P450 1A1; test: Prodrug activation assessed as time required for human supersomes CYP1A1-mediated 3,4,5-trimethoxyphenyl 4-(2-oxoimidazolidin-1-yl)benzenesulfonate formation after 4 hrs by HPLC-MS analysis; assay type: ADME; settings: recombinant enzyme
[15] = Selectivity ratio of IC50 for human M21 cells to IC50 for human MCF7 cells; assay type: functional; how it was run: as §2
Cytochrome P450 1A1 [16] = target: T1, Cytochrome P450 1A1; test: Prodrug conversion assessed as human supersomes CYP1A1-mediated 3,5-dimethoxyphenyl 4-(2-oxoimidazolidin-1-yl)benzenesulfonate formation after 4 hrs by HPLC-MS analysis; assay type: ADME; settings: recombinant enzyme

pIC50 (MCF7 [12])	pIC50 (HT-29)	Structure (SMILES)	Ratio IC50 [11]	pIC50 (M21)	Ratio IC50 [15]	other results
		COc1cc(OC)cc(OS(=O)(=O)c2ccc(N3CCNC3=O)cc2)c1				Ratio IC50 (HT-1080 [1]): 1.8; pIC50 (MDA-MB-468): 8.19; pIC50 (HT-1080 [2]): 8.38; pIC50 (SK-BR-3): 8.26; pIC50 (T47D): 8.06; Ratio IC50 [3]: 1.1; pIC50 (MDA-MB-231): 8.00; Ratio IC50 [4]: 1.8; Ratio IC50 [5]: 2.5; pIC50 (HT-1080 [6]): 8.64; pIC50 (MCF7 [7]): 8.40; pIC50 (HT-1080 [8]): 8.27; Ki (Cytochrome P450 1A1 [9]): Not Active; Ratio IC50 [10]: 1.5
7.31	5.25	CCCN1CCN(c2ccc(S(=O)(=O)Oc3cc(OC)c(OC)c(OC)c3)cc2)C1=O	110	5.41	80	Ratio IC50 (HT-1080 [1]): 5100; pIC50 (MDA-MB-468): 7.59; pIC50 (HT-1080 [2]): 4.09; pIC50 (SK-BR-3): 8.30; pIC50 (T47D): 7.31; Ratio IC50 [3]: 130; pIC50 (MDA-MB-231): 5.22; Ratio IC50 [4]: 1300; Ratio IC50 [5]: 340; Drug metabolism (Cytochrome P450 1A1 [13]): Metabolite_Detected; pIC50 (HT-1080 [6]): 7.80; pIC50 (MCF7 [7]): 7.74; Time (Cytochrome P450 1A1 [14]): 15 min; pIC50 (HT-1080 [8]): 5.17; pKi (Cytochrome P450 1A1 [9]): 6.62; Ratio IC50 [10]: 240
6.40	< 4.00	CCCCN1CCN(c2ccc(S(=O)(=O)Oc3cc(F)cc(F)c3)cc2)C1=O	>250	< 4.00	>250	
4.41	4.43	CCN1CCN(c2ccc(S(=O)(=O)Oc3ccc(OC)c(OC)c3)cc2)C1=O	1	4.46	0.9	
5.27	5.17	CCN1CCN(c2ccc(S(=O)(=O)Oc3cccc(Cl)c3)cc2)C1=O	1.3	5.41	0.7	
7.24	5.02	CCCCN1CCN(c2ccc(S(=O)(=O)Oc3cccc(I)c3)cc2)C1=O	170	4.64	400	
5.72	5.51	CCN1CCN(c2ccc(S(=O)(=O)Oc3cccc(I)c3)cc2)C1=O	1.7	5.66	1.2	
7.72	4.44	CCCCN1CCN(c2ccc(S(=O)(=O)Oc3cc(OC)cc(OC)c3)cc2)C1=O	1900	< 4.00	>5300	Ratio IC50 (HT-1080 [1]): 2600; pIC50 (MDA-MB-468): 6.80; pIC50 (HT-1080 [2]): 4.09; pIC50 (SK-BR-3): 7.28; pIC50 (T47D): 6.62; Ratio IC50 [3]: >420; pIC50 (MDA-MB-231): < 4.00; Ratio IC50 [4]: >1900; Ratio IC50 [5]: >2900; Drug metabolism (Cytochrome P450 1A1 [13]): Metabolite_Notdetected; pIC50 (HT-1080 [6]): 7.51; pIC50 (MCF7 [7]): 7.46; Drug metabolism (Cytochrome P450 1A1 [16]): Metabolite_Detected; Time (Cytochrome P450 1A1 [14]): 15 min; pIC50 (HT-1080 [8]): 4.54; pKi (Cytochrome P450 1A1 [9]): 6.31; Ratio IC50 [10]: >630
6.42	4.89	CCCN1CCN(c2ccc(S(=O)(=O)Oc3cccc(Cl)c3)cc2)C1=O	34	5.07	23	
5.20	4.60	CCCN1CCN(c2ccc(S(=O)(=O)Oc3cccc(OC)c3)cc2)C1=O	4	5.00	1.6	
5.54	5.60	CN1CCN(c2ccc(S(=O)(=O)Oc3c(Cl)cc(Cl)cc3Cl)cc2)C1=O	0.9	5.77	0.6	
5.60	5.52	Cc1ccc(OS(=O)(=O)c2ccc(N3CCN(C)C3=O)cc2)c(C)c1	1.2	5.74	0.7	
4.85	4.66	CCN1CCN(c2ccc(S(=O)(=O)Oc3cccc(OC)c3)cc2)C1=O	1.6	5.15	0.5	

Reference: ChEMBL document CHEMBL4014335, “Activation of Phenyl 4-(2-Oxo-3-alkylimidazolidin-1-yl)benzenesulfonates Prodrugs by CYP1A1 as New Antimitotics Targeting Breast Cancer Cells” (J Med Chem, 2017)
